Experimental findings from ChEMBL document CHEMBL2086264 are described below.

As a reminder, the IC50 is the concentration that inhibits the measured activity by half. By MIC90 is commonly meant the lowest concentration that inhibits either 90% of growth or 90% of the strains tested, depending on the study.

SMILES strings stand for the structures. ≈ marks a conversion by molar mass, not a printed value. Calls of active or inactive are those of the source. The rule behind the calls is not given here.

Assay [1] concerns Staphylococcus aureus subsp. aureus RN4220. Put plainly: Inhibition of PlsY in Staphylococcus aureus RN4220 harboring gpsA mutant assessed as Fab4-mediated fatty acid chain elongation measured as 17C fatty acid level at 50 uM after 2.5 hrs by mass spectrophotometry. Details: scale not given: the % may be the effect or the level left. The procedure, abridged:
(§1)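 RN4220 grown in Luria-Bertani broth at 37°C with 225 rpm shaking to OD600 0.5. 50 mL cultures treated for 2.5 h alongside a DMSO control. Lipids extracted by Bligh–Dyer and fatty acids analyzed by gas chromatography. Weight percent, mean of duplicates; not detected means <1%.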

For assay [2], the system named is Staphylococcus aureus. Put plainly: Growth inhibition of Staphylococcus aureus RN4220 harboring gpsA mutant at >= 25 uM measured over 2 hrs by spectrophotometry. The assay is classed as functional, organism-based.
Assay [3] has as its system Staphylococcus aureus. Put plainly: Inhibition of RNA synthesis in Staphylococcus aureus RN4220 harboring gpsA mutant assessed as inhibition of [3H]uracil incorporation into RNA at 50 uM incubated for 15 mins before [3H]uracil addition measured after 30 mins by scintillation counting. The assay is classed as functional, organism-based. The method in brief: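 RN4220 at OD600 0.5 in 10 mL aliquots, 15 min with compound. Then 30 min with 10 µCi label: 3H amino acid mix (protein), [3H]thymidine (DNA) or [3H]uracil (stable RNA). Cells collected on 0.45 µm filters, counted, OD600-normalized and expressed relative to untreated cells. Duplicates, mean with standard error.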

Assay [4] relates to Staphylococcus aureus subsp. aureus RN4220. Put plainly: Inhibition of PlsY in Staphylococcus aureus RN4220 harboring gpsA mutant assessed as Fab4-mediated fatty acid chain elongation measured as 17C fatty acid level at 25 uM after 2.5 hrs by mass spectrophotometry. Also noted: scale not given: the % may be the effect or the level left. The procedure, abridged:
as §1

The subject of assay [5] is Bacillus anthracis. Put plainly: Inhibition of protein synthesis in Bacillus anthracis sterne assessed as Inhibition of [3H]amino acid incorporation into protein incubated for 15 mins prior to [3H]amino acid addition measured after 30 mins by scintillation counting. The assay is classed as functional, organism-based.
In assay [6] the test system is Staphylococcus aureus subsp. aureus RN4220. Put plainly: Inhibition of PlsY in Staphylococcus aureus RN4220 harboring gpsA mutant assessed as Fab4-mediated fatty acid chain elongation measured as 20C fatty acid level at 25 uM after 2.5 hrs by mass spectrophotometry. Details: scale not given: the % may be the effect or the level left. The method in brief: as §1
Assay [7] shares this test system. Put plainly: Inhibition of PlsY-mediated lipid synthesis in Staphylococcus aureus RN4220 harboring gpsA mutant assessed as inhibition of [14C]acetate incorporation into fatty acid at 50 uM incubated for 15 mins prior to [14C]acetate addition measured after 30 mins by scintillation counting. The method in brief: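 Mid-log S. aureus RN4220 (OD600 0.5) split into 10 mL aliquots. Compound or DMSO added for 15 min, then 10 µCi [14C]acetate for 30 min. Cells PBS-washed, lipids extracted by Bligh–Dyer, scintillation counted and normalized to OD600. Duplicates, mean with standard error.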

The test system of assay [8] is Bacillus anthracis. Put plainly: Growth inhibition of Bacillus anthracis sterne at 5 uM measured immediately post-compound addition. The assay is classed as functional, organism-based.
Assay [9] deals with Staphylococcus aureus subsp. aureus RN4220. Put plainly: Inhibition of PlsY-mediated lipid synthesis in Staphylococcus aureus RN4220 assessed as inhibition of [14C]acetate incorporation into membrane phospholipids incubated for 15 mins prior to [14C]acetate addition measured after 30 mins by scintillation counting. The method in brief:
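Cultures grown from OD600 0.1 to 0.5, split into 10 mL aliquots, exposed to inhibitor or DMSO control for 15 min, then pulsed with [14C]acetate (10 µCi) for 30 min. Cells washed 4× in PBS, lipids extracted by Bligh and Dyer, counted by scintillation and normalized to OD600. Duplicates, mean with standard error.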

Assay [10] can be described thus: Inhibition of Staphylococcus aureus PlsY expressed in Escherichia coli FB23281 using [U-14C]glycerol-PO4 as substrate after 20 mins by scintillation counting. The procedure, abridged: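 Membranes from E. coli FB23281 (ΔplsY) expressing S. aureus PlsY (SA1187), 4 µg per reaction. pH 7.4 buffer of 100 mM Tris–HCl, 150 mM NaCl, 1 mg/mL BSA and 5 mM Na3VO4, with 100 µM [U-14C]glycerol-PO4. Started with 16:0-PO4 (final 100 µM), 20 min at 37°C. Spotted on filter discs, washed in graded ice-cold TCA, scintillation counted.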

Assay [11] has as its system Bacillus anthracis. Put plainly: Antibacterial activity against Bacillus anthracis after overnight incubation by microbroth dilution assay. The assay is classed as functional. Background: In broth dilution the organism is exposed to a series of concentrations in liquid medium.
Assay [12] concerns Staphylococcus aureus subsp. aureus RN4220. Put plainly: Inhibition of PlsY in Staphylococcus aureus RN4220 harboring gpsA mutant assessed as Fab4-mediated fatty acid chain elongation measured as 18C fatty acid level at 50 uM after 2.5 hrs by mass spectrophotometry. Also noted: scale not given: the % may be the effect or the level left. The procedure, abridged: as §1
The test system of the next assay is Streptococcus pneumoniae. Put plainly: Antibacterial activity against Streptococcus pneumoniae R6 after overnight incubation by microbroth dilution assay. The assay is classed as functional. The method in brief: (§2)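 CLSI M7A7 microbroth dilution in Mueller-Hinton broth; S. pneumoniae broth given 5% lysed horse blood. DMSO stocks of 10 mg/mL; twofold dilutions to final 200–0.0125 µg/mL. Mid-log inoculum (OD600 0.5) diluted to final OD600 0.0005 (~10^5 CFU/mL). Overnight at 37°C; MIC is the lowest concentration inhibiting 90% of visible growth.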

Assay [13] relates to Staphylococcus aureus subsp. aureus RN4220. Put plainly: Inhibition of PlsY in Staphylococcus aureus RN4220 harboring gpsA mutant assessed as Fab4-mediated fatty acid chain elongation measured as 19C fatty acid level at 25 uM after 2.5 hrs by mass spectrophotometry. Also noted: scale not given: the % may be the effect or the level left. The procedure, abridged:
as §1

For assay [14] the test system is unchanged. Put plainly: Inhibition of PlsY in Staphylococcus aureus RN4220 harboring gpsA mutant assessed as 36C phophotidylglycerol formation at 50 uM after 2.5 hrs by mass spectrophotometry. The procedure, abridged: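 RN4220 grown in Luria-Bertani broth at 37°C to OD600 0.5. 50 mL aliquots treated for 2.5 h alongside a DMSO control. Cells PBS-washed, lipids extracted by Bligh–Dyer. Phosphatidylglycerol molecular species distribution determined by mass spectrometry.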

Assay [15] concerns Bacillus anthracis. Put plainly: Inhibition of DNA synthesis in Bacillus anthracis sterne assessed as Inhibition of [3H]thymidine incorporation into DNA incubated for 15 mins prior to [3H]thymidine addition measured after 30 mins by scintillation counting. The assay is classed as functional, organism-based. Background: Dividing cells build labelled thymidine or BrdU into new DNA.

For another assay, the system named is Enterococcus faecalis. Put plainly: Antibacterial activity against Enterococcus faecalis ATCC 33186 after overnight incubation by microbroth dilution assay. The assay is classed as functional. The method in brief: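 CLSI microbroth dilution in Mueller-Hinton broth; compounds dissolved in DMSO, twofold serial dilutions giving final 200–0.0125 µg/mL. Inoculum from single colony grown at 37°C to mid-log (OD600 0.5), diluted to final OD600 0.0005 (~10^5 CFU/mL). Incubated overnight at 37°C; MIC = lowest concentration inhibiting 90% of visible growth.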

Assay [16] has as its system Staphylococcus aureus subsp. aureus RN4220. Put plainly: Inhibition of PlsY in Staphylococcus aureus RN4220 harboring gpsA mutant assessed as Fab4-mediated fatty acid chain elongation measured as 15C fatty acid level at 50 uM after 2.5 hrs by mass spectrophotometry. Also noted: scale not given: the % may be the effect or the level left. The procedure, abridged: as §1

Assay [17] deals with Staphylococcus aureus. Put plainly: Antibacterial activity against Staphylococcus aureus ATCC 29213 after overnight incubation by microbroth dilution assay. The assay is classed as functional. The method in brief:
as §2

Assay [18] concerns Bacillus anthracis. Put plainly: Inhibition of RNA synthesis in Bacillus anthracis sterne assessed as Inhibition of [3H]uracil incorporation into RNA incubated for 15 mins prior to [3H]uracil addition measured after 30 mins by scintillation counting. The assay is classed as functional, organism-based.
For assay [19], the system named is Staphylococcus aureus subsp. aureus RN4220. Put plainly: Inhibition of PlsY in Staphylococcus aureus RN4220 harboring gpsA mutant assessed as Fab4-mediated fatty acid chain elongation measured as 16C fatty acid level at 25 uM after 2.5 hrs by mass spectrophotometry. Also noted: scale not given: the % may be the effect or the level left. The procedure, abridged:
as §1

Assay [20] has the same test system. Put plainly: Inhibition of PlsY in Staphylococcus aureus RN4220 harboring gpsA mutant assessed as Fab4-mediated fatty acid chain elongation measured as 21C fatty acid level at 25 uM after 2.5 hrs by mass spectrophotometry. Also noted: scale not given: the % may be the effect or the level left. The method in brief:
as §1

Take `O=C(CCCCCCCc1ccccc1)NS(=O)(=O)Oc1ccccc1`: the Activity in assay [1] stood at 8%; in assay [4] it was 10%; in [6], 9%; in assay [12], 12%; in assay [13], 18%; in assay [16] it was 32%. Further, the Activity in [19] is 5%; in assay [20] it was 12%. In addition, the “growth inhibition (GI)” value with Staphylococcus aureus [2] and in the assay with Bacillus anthracis [8] was “Active” each time. Also, the inhibition result in the assay with Staphylococcus aureus [3] is “inactive”. The inhibition entry (in the assay on Bacillus anthracis [5]; in assay [7]; in [14]; in the assay on Bacillus anthracis [15]; in the assay with Bacillus anthracis [18]) was “Active” in each case. For the same compound, in [9], the inhibition entry was “Dose-dependent effect”. In [10], the IC50 turned out to be 25 µM. For the same compound, the MIC90 in the assay on Bacillus anthracis [11] is 6.25 µg/mL (≈ 16.6 µM); with Streptococcus pneumoniae, 100 µg/mL (≈ 266 µM); with Enterococcus faecalis it was 100 µg/mL (≈ 266 µM); against Staphylococcus aureus [17], 12.5 µg/mL (≈ 33.3 µM).
